Rows were chosen to be rich in hits. Some 2.3% of all compounds tested hit in one or more screens of this group.
NR2F2 inh – NR2F2 transcriptional activity inhibitors, primary screen, cell-based, luciferase reporter, HEK293T, luminescence; 0.7% of 370,000 active; inhibition, % at 8.6 µM; HEK293T NGFI-A luciferase reporter;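 active = inhibition above a per-plate cutoff, mean inhibition of test wells between control levels plus 3 SD, cut at about 38% in these data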;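 note: cells cotransfected with COUP-TFII expression vector driving the NGFI-A reporter; 0% = median of COUP-TF2 test wells and 100% = reporter-only cells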
CHT inh – inhibitors of human choline transporter CHT; 0.86% of 310,000 active; B-score at 10 µM; High affinity choline transporter 1 (Homo sapiens), Q9GZV3; CHT-expressing cells, membrane potential dye, choline response; hits give low values;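 active = B-score over 3 SD under the library average, and starting fluorescence ratio not unusually high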;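 note: choline stimulus applied at its EC90 after an EC20 pre-addition; B-score computed on integrated fluorescence ratio after choline addition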
CHT PAM – CHT positive allosteric modulators, primary screen, cell-based, membrane potential dye, choline EC20; High affinity choline transporter 1 (Homo sapiens), Q9GZV3; CHT-expressing cells; hits give high values; LV-AA mutant CHT in HEK293 cells; B-score at 10 µM; 0.49% of 310,000 active; AID 488977, 2010;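 active = initial fluorescence not abnormally high and integrated response B-score, plate-corrected, over 3 SD above library mean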
NR2E3 ag-1 – inhibitors of NR2E3-RetCOR corepressor binding, primary screen, NR2E3 agonist project, biochemical, TR-FRET, GST-NR2E3, biotin-RetCOR; inhibition of corepressor binding, % at 4.78 µM; 0.12% of 320,000 active; Photoreceptor-specific nuclear receptor (Homo sapiens), Q9Y5X4; 1536-well;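 active = percent inhibition above the cutoff of mean plus 3 SD of all tested compounds, set per screening campaign, cut at about 20% in these data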;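 note: 0% = DMSO wells and 100% = biotin wells as full block of FRET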
Target sequence (Q9Y5X4 whole entry, looked up): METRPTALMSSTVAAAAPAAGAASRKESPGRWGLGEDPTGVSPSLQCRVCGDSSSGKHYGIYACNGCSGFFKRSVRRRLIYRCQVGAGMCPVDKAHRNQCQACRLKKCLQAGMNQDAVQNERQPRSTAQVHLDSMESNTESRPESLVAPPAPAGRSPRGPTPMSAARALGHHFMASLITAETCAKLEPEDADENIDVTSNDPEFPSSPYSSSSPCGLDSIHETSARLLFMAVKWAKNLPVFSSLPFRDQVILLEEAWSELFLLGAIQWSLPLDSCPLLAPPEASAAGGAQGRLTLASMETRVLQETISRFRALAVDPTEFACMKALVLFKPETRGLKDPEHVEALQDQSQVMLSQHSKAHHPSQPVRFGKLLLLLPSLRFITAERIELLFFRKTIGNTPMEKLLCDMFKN
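Format: 1536-well format; test system: GST-NR2E3 and biotin-RetCOR proteins; read-out basis: percent inhibition of TR-FRET ratio; timing: 5 h incubation at 4 °C; detection: time-resolved FRET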
NR2E3 ag-2 – NR2E3 agonists in two-hybrid cells, primary screen, cell-based, luminescence, CHO-S, Gal4-NCOR/VP16-NR2E3; Photoreceptor-specific nuclear receptor (Homo sapiens), Q9Y5X4; luciferase; inhibition of corepressor binding, % at 3.98 µM; 0.35% of 360,000 active; AID 602229, 2012;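 active = inhibition above the mean of all tested compounds plus 3 SD, cut at about 70% in these data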;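 note: 0% = DMSO with NR2E3 transfected cells and 100% = cells lacking NR2E3 construct; higher means lower luciferase signal from less NR2E3 corepressor binding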
GalR3 antag – GalR3 antagonists in HEK293 cells, primary screen, cell-based, fluorescence readout | HEK293 GalR3-CNG cAMP membrane potential fluorescence; galR3 body fused to GalR1 C-terminus | inhibition, % at 3 µM | 0.44% of 360,000 active;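 active = inhibition above the screen-wide average plus 3 SD, cut at about 13% in these data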;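 note: forskolin and galanin both at EC90 stimulate the cells; cAMP rise reported by CNG channel membrane potential dye signal; 0% = forskolin plus galanin with DMSO and 100% = forskolin alone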
Target sequence (O60755 1-299 limits assumed): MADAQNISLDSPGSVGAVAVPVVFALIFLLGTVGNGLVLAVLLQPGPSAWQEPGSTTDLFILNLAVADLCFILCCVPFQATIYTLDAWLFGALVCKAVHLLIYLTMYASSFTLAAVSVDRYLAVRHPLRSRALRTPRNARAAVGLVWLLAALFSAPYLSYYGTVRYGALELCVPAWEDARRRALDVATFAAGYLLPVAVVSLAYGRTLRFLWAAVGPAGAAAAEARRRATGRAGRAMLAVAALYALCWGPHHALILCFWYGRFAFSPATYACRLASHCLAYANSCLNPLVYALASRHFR
CHT act confirm – CHT activators, confirmation, cell-based, membrane potential dye, duplicate. shares compounds with CHT PAM. CHT-expressing cells, membrane potential dye fluorescence (FDSS); % of choline EC20–EC90 response window; HEK293 expressing CHT LV-AA mutant; choline added at its EC20. activation, % at 10 µM. 91% of 2,500 active. AID 504833, 2011;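 active = primary screen active, with duplicate mean activation above negative control mean plus 3 SD, cut at about 11% in these data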
HEK293 MP dye – membrane potential response in parental HEK293 cells, counter-screen for CHT activator project, cell-based, membrane potential dye; shares compounds with CHT PAM; membrane potential dye fluorescence (FDSS); measured after EC20 choline addition; ratio readout change at 10 µM, hits read low; 62% of 2,500 active; AID 623908, 2012;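 active = duplicate-averaged ratio beyond 3 SD from buffer wells, up or down, though filed actives are nearly all decreases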
* hit, by the source's call; i = inactive; x = no result shown.

SMILES	NR2F2 inh	CHT inh	CHT PAM	NR2E3 ag-1	NR2E3 ag-2	GalR3 antag	CHT act confirm	HEK293 MP dye
O=C(N/N=C/c1ccc(OC(F)F)cc1)c1ccc(Br)cc1	-17.8	i	i	-0.7	-22.1	-6.4	x	x
COc1ccc(CNC2CCC23CCC(c2ccccc2)CC3)cc1OC (stereo not given)	-3.8	x	x	x	x	x	x	x
Cc1c(C(O)CN2CCN(Cc3ccc4c(c3)OCO4)CC2)c2ccccc2n1C (stereo not given)	19.8	i	6.82*	2.2	7.3	-8.1	31.0*	-27.1*
CC(C)CC(C)N1CCC(n2nccc2NC(=O)CCc2ccccc2)CC1 (stereo not given)	12.4	i	i	-1.4	5.7	-1.7	31.7*	i
COC(=O)[C@H](CC(C)C)N(CCCc1cn(Cc2ccc(C)cc2)nn1)S(=O)(=O)c1ccc(F)cc1Br	9.3	x	x	x	x	x	x	x
Cn1c(=O)c(=O)n(C)c2cc(S(=O)(=O)N3CCN(C4CCCCC4)CC3)ccc21	-10.4	i	13.3*	2.3	-44.8	2.2	105.8*	-50*
Cc1ccc(S(=O)(=O)CCC(=O)OCC(=O)c2cc(C)ccc2C)cc1	12.4	i	i	-2.7	-8.4	-2.4	x	x
COc1ccc(CSc2ccc(-c3nc4ccccn4c3NCc3ccccc3)cc2OC)cc1	5.1	i	8.93*	3.1	-45.9	-3.7	30.8*	i
COc1cccc2c1C(=O)C=C(C)C2=O	2.7	i	i	-19.4	-65.4	-5.0	x	x
Cc1ccc(C(=O)Cn2c(N3CCOCC3)nc3c2c(=O)n(C)c(=O)n3C)cc1	-4.0	i	i	-3.4	7.9	0.1	x	x
CCN1CCN(c2nc3c(c(=O)[nH]c(=O)n3C)n2CCCc2ccccc2)CC1	15.8	i	i	0.0	4.3	-3.6	32.8*	-54*
COc1ccc(C(=O)C[n+]2cc(Br)cc3ccccc32)cc1[N+](=O)[O-]	-1.0	i	i	2.2	-26.3	3.7	30.8*	-38.1*
O=c1[nH]cccc1-c1nc2ccccc2[nH]1	-15.4	i	i	1.4	-57.5	-8.8	34.4*	-30.3*
CCCc1cc2c(=O)c(-c3ccccn3)coc2cc1OC	-11.4	i	i	-2.8	-133.4	0.1	x	x
CCN1C(=O)c2cccc3c(S(=O)(=O)NCc4ccccc4)ccc1c23	-27.2	x	x	0.5	4.8	-1.5	x	x
Cc1ccccc1Cn1cc(CN2[C@H](Cc3ccccc3)COc3cc(Br)ccc3S2(=O)=O)nn1	4.3	x	x	x	x	x	x	x
O=C(OCc1cn(Cc2c(F)cccc2F)nn1)N1CCCC1	-7.3	x	x	x	x	x	x	x
COc1ccc(C2=CSC3=NCCN23)cc1F	16.6	i	7.18*	1.0	-26.1	-1.6	47.3*	-55.2*
Cn1c(-c2cccs2)[n+](C)c2ccccc21	-16.3	i	9.79*	-0.3	-11.6	-5.1	61.8*	-56*
CCOC(=O)c1c(-c2ccccc2)csc1NC(=O)CSc1nncs1	12.5	i	i	0.2	-1.6	-4.2	28.5*	i
CCOC(=O)c1cnc2c(c(C)nn2C)c1Oc1ccc(Cl)cc1	-4.4	i	6.39*	4.6	-47.9	-4.9	27.0*	i
Cc1ccc(C)c(NC(=O)CN(C)C(=O)c2cccc(S(=O)(=O)N3CCCC3)c2)c1	8.2	x	x	x	14.4	1.2	x	x
FC(F)(F)c1ccc2c(c1)C1C=CCC1C(c1ccncc1)N2 (stereo not given)	6.6	x	x	x	1.5	-2.1	x	x
O=C(NC1CCCCC1)C(c1cccs1)N(Cc1cccs1)C(=O)c1ccco1 (stereo not given)	-0.1	i	i	9.0	-13.9	-4.9	29.1*	i
CCN(C(=O)COc1cccc2cccnc12)C1CCS(=O)(=O)C1 (stereo not given)	-12.3	i	i	2.9	-21.4	2.4	52.2*	-38.2*
SMILES	NR2F2 inh	CHT inh	CHT PAM	NR2E3 ag-1	NR2E3 ag-2	GalR3 antag	CHT act confirm	HEK293 MP dye
CCOC(=O)c1c(NC(C)=O)sc2c1CCN(Cc1ccccc1)C2	-18.6	i	6.37*	3.3	-13.1	x	40.3*	-60.1*
CC1=C2NC(N)=[N+](CC3CC3)C(Cc3ccccc3)[C@@H]2n2c(=O)n(-c3ccccc3)c(=O)n2C1 (stereo not given in full)	11.2	x	x	x	x	x	x	x
ON=C1c2ccccc2-c2ccc(Br)cc21	11.0	x	x	x	-37.8	-5.3	x	x
COc1cc(Cn2ccnc2)c(OC)cc1Cn1ccnc1	-10.4	i	13.4*	0.3	-9.5	-5.3	81.0*	-82.7*
CC(CC(F)(F)F)N1CCC(n2nccc2NC(=O)CCCc2ccccc2)CC1 (stereo not given)	7.1	i	i	4.7	-12.3	-2.6	-2.9	i
O=C(Nc1c(-c2ccc(C(F)(F)F)cc2)nc2ncccn12)C1CC1	4.9	x	x	x	x	x	x	x
COc1cccc(C(c2nnnn2CCc2ccccc2)N2CCN(c3ccccc3)CC2)c1OC (stereo not given)	11.2	i	6.79*	-2.2	-12.5	-1.0	21.4*	i
Cc1cc(NC(=O)c2ccc3c(c2)C(=O)N(C)C3=O)no1	0.1	i	i	2.5	-7.7	-2.5	44.4*	-41.9*
CS(=O)(=O)c1ccccc1C(=O)N(CCc1ccccc1)Cc1ccccc1	8.3	i	i	0.3	-11.0	-0.9	x	x
COc1cc2c(cc1OC)-c1cc3ccc(OC)c(OC)c3c[n+]1CC2	5.7	i	i	2.1	-4.4	-1.1	35.8*	-24.3*
COc1ccc(-n2c(-c3ccc(F)cc3)cnc2SCC(=O)NCc2ccco2)cc1	-16.0	i	i	1.7	-15.2	-3.1	33.2*	i
O=c1c2cc(NC(=S)N3CCCCC3)ccc2nc2n1CCCCC2	-8.0	i	i	4.5	2.9	5.1	x	x
Cc1ccccc1C(=O)N(C)[C@H]1C[C@H]2c3[nH]c4c(-c5ccc6c(c5)OCO6)cccc4c3CCN2C[C@H]1[C@H](C)O	-3.7	x	x	x	x	x	x	x
COc1ccc(C)c(NC(=O)[C@@H]2CCCN2S(=O)(=O)c2cccc3cccnc23)c1	12.2	x	x	x	x	x	x	x
